Experimental data reported in paper PMC7884954 (International Journal of Nanomedicine, 2021).

Assays:
[1] = system: female albino (BALB/c) mice; test: In vivo acute toxicity: body visceral index; details: i.v., post 7 days
Summary of the method: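 Female BALB/c mice (30–35 g, 8–10 weeks; 22 ± 2 °C, 12 h light/dark) were randomised into 6 groups of 3. Free drugs in 0.1% DMSO, formulations or saline were given i.v. via tail vein as two equal doses on days 1 and 3 (mTHPC 0.15 mg.kg−1, THP 5 mg.kg−1 equivalent). On day 7, after cervical dislocation, heart, kidney, liver and lungs were washed in saline and weighed. Organ-to-body weight index was compared with controls; mean ± S.D.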

blood plasma = test: Activated partial thromboplastin time test
Summary of the method: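 Plasma was separated from fresh blood by centrifugation at 5000x g for 5 min. It was mixed with an equal volume of test formulation and aPTT reagent, and coagulation was activated with pre-warmed […] CaCl2. Clotting time (s) was recorded spectrophotometrically on a coagulation analyzer, […]. Triplicates, mean ± S.D.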

SK-OV-3 cells [2] = test: Assessment of reactive oxygen species; format: cell-based, human; details: mTHPC 5 µM, THP 50 µM, 4 h, light dose 0.5 J.cm^−2 vs dark
Summary of the method: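 SK-OV-3 cells (IMDM, 10% FCS, non-essential amino acids, 37°C, 7% CO2) were seeded at 25,000/well overnight and washed with DPBS pH 7.4 containing Ca2+/Mg2+. They were loaded with 25 µM H2DCFDA for 1 h at 37 °C, washed, then exposed to free drug or formulation for 4 h at 37°C. After medium exchange, cells were irradiated at 652 nm, lysed, and read at λex 485/λem 520 nm.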

SK-OV-3 cells [3] = test: In vitro cytotoxicity; format: cell-based, human
Summary of the method: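 SK-OV-3 cells (IMDM, 10% FCS, non-essential amino acids, 37°C, 7% CO2) were seeded at 10,000/well and left to adhere overnight. They were exposed to a concentration series of free drug (in DMSO) or formulations for 4 h, then switched to fresh medium without irradiation (dark). Next day, MTT (2 mg.mL−1) was added for 4 h, formazan was dissolved in DMSO, and A570 was read. Untreated cells were set as 100%. Three independent experiments; IC50 from non-linear fit.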

[4] = system: female albino (BALB/c) mice; test: In vivo acute toxicity: serum biochemical analysis; details: i.v., after 7 days
Summary of the method: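 Female BALB/c mice (30–35 g, 8–10 weeks) were used in groups of 3. Free drugs in 0.1% DMSO, formulations or saline were given i.v. via tail vein as two equal doses on days 1 and 3 (mTHPC 0.15 mg.kg−1, THP 5 mg.kg−1 equivalent). On day 7, blood was drawn under anesthesia by thoracic puncture and spun at 1200x g for 10 min. Supernatant was stored at −20 °C and then analysed on a serum biochemistry analyzer.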

[5] = system: female albino (BALB/c) mice; test: In vivo acute toxicity: histopathological examinations; details: i.v., after 7 days, H&E stain
Summary of the method: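 Female BALB/c mice (30–35 g, 8–10 weeks) were randomised to 6 groups (n=3) and given test formulations i.v. via tail vein as two equal doses on days 1 and 3; the saline group was the control. OECD 425 was followed except for the i.v. route. At day 7 mice were killed by cervical dislocation. Heart, liver, kidney and lungs were saline-washed, sectioned by rotary microtome, H&E-stained and examined by light microscopy.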

SK-OV-3 cells [6] = test: Cellular uptake pathway analysis with chlorpromazine and Filipin-III; format: cell-based, human; details: 30 µM chlorpromazine, 15 µM Filipin III, light dose 0.5 Jcm^−2
Summary of the method: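 SK-OV-3 cells seeded at 10,000/well, adhered overnight (37 °C, 5% CO2), washed in PBS with Ca2+/Mg2+. Pre-incubated 1 h with chlorpromazine (30 µM) or Filipin III (15 µM), then exposed to test formulations or free drugs in DMSO (photosensitiser 1.5 µM, chemotherapeutic 50 µM) for a total of 4 h. Medium replaced, irradiated 0.50 J.cm−2, MTT after 24 h; un-irradiated dark control.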

SK-OV-3 cells [7] = test: In vitro genotoxicity, alkaline comet assay; format: cell-based, human; details: SK-OV-3, 4 h, equitoxic dose, light dose 0.05 Jcm^−2
Summary of the method: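 SK-OV-3 cells (100,000/well, six-well plate) adhered overnight, then treated with test formulations for 4 h at 37 °C. After a medium change, cells were irradiated at an equitoxic light dose giving 80% viability and returned for 12 h. Cells were trypsinised, washed twice in PBS, set to 80,000 cells/mL and embedded in 1% low-melting agarose. Slides were ethanol-fixed (70%, 20 min), SYBR Safe-stained and viewed by fluorescence microscopy; 50 comets scored per formulation.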

Ex vivo hemolysis assay = details: human, washed red blood cells (RBC suspension diluted 1:50), pH 7.4
Summary of the method: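 Donor blood in EDTA was spun at 500× g for 5 min. RBCs were washed three times in DPBS pH 7.4, then diluted 1:50 in PBS. The suspension was incubated with test formulations in V-bottom plates for 1 h at 37 °C with orbital shaking. After centrifugation, supernatant absorbance was read at 540 nm. Triton X-100 defined 100% hemolysis, with saline as the other control. Triplicates, mean ± S.D.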

Row | Compound | Visceral body index: kidney weight vs control group [1] | Visceral body index: liver weight vs control group [1] | aPTT coagulation time (blood plasma) [s] | Intracellular ROS production (SK-OV-3 cells [2]) | Cytotoxicity (reduction in cell viability) (SK-OV-3 cells [3]; SK-OV-3, dose of 100 µM, no irradiation) [%] | ALP level vs control group [4] | ALT level vs control group [4] | AST level vs control group [4] | Bilirubin level vs control group [4] | Creatinine level vs control [4] | Total protein level [4] | Uric acid level vs control group [4] | Histopathology: kidney [5] | Histopathology: liver [5] | Histopathology: lungs [5] | Cellular uptake mechanism (SK-OV-3 cells [6]) | DNA damage class (olive tail moment, comet assay) (SK-OV-3 cells [7]) | hemolysis at 1 h (Ex vivo hemolysis assay) [%] | Reduction of cell viability (dark toxicity) (SK-OV-3 cells [3]; SK-OV-3, without irradiation, highest mTHPC concentration 5 µM) [%]
1 | COc1cccc2c1C(=O)c1c(O)c3c(c(O)c1C2=O)C[C@@](O)(C(=O)CO)C[C@@H]3O[C@H]1C[C@H](N)[C@H](O[C@@H]2CCCCO2)[C@H](C)O1 [THP, [2″R]‐4′‐O‐tetrahydropyranyl‐doxorubicin] | slight increase in the organ weight | highest increase | 127.7 | no significant difference in the ROS levels | 72.26 ± 5.40 | highest increase | increased | highest level | slightly higher | increased | slight increase | moderately increased | signs of necrosis, apoptosis, as well as congestion of the renal tissue | some signs of the apoptotic cells with fibrosis, pyknosis (condensation of nuclei due to apoptosis) and hepatic lesions | small changes in the lung′s histology with the breakage of the lung′s fiber | None of the inhibitors was able to minimize the uptake | class-II (class-II damage (5–20%; low damage)) | 20 | –
2 | Oc1cccc(-c2c3nc(c(-c4cccc(O)c4)c4ccc([nH]4)c(-c4cccc(O)c4)c4nc(c(-c5cccc(O)c5)c5ccc2[nH]5)CC4)C=C3)c1 [mTHPC, 5, 10, 15, 20-tetrakis (3-hydroxyphenyl) chlorin] | slight increase in the organ weight | – | 60.2 | increased levels of intracellular ROS | – | – | increased | slightly higher | slightly higher | increased | slight increase | – | – | – | – | None of the inhibitors was able to minimize the uptake | class-II (class-II damage (5–20%; low damage)) | 14 | 18.51 ± 1.87
